{"source": "paper PMC4241170", "about": "(ACS Chemical Biology, 2014)", "key": {"[1]": {"target": "HSP70 (aa 386-616) (Homo sapiens, UniProt P0DMV8)", "sequence (P0DMV8 386-616)": "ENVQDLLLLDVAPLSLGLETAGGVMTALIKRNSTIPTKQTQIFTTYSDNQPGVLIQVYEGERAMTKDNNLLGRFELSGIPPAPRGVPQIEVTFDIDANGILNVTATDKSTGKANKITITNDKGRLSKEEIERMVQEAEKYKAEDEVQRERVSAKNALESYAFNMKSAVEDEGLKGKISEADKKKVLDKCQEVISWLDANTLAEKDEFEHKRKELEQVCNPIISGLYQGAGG", "test": "ITC, C-terminal domain of HSP70", "type": "binding", "conditions": "Figure 2J", "method_in_brief": "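Recombinant HSP70 C-terminal fragment (aa 386–616) titrated against test compound by isothermal titration calorimetry. Kd reported as average and standard deviation of three independent experiments.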"}, "[2]": {"target": "DnaK (aa 389-607) (Escherichia coli, UniProt P0A6Y8)", "sequence (P0A6Y8 389-607)": "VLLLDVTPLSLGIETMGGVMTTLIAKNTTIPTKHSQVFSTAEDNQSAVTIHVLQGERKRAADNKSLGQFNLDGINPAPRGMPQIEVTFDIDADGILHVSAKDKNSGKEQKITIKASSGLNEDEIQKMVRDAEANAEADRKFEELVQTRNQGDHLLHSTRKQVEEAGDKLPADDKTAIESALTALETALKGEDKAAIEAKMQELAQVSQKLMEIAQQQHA", "test": "ITC, DnaK SBD", "type": "binding, E. coli", "conditions": "data not shown"}, "[3]": {"tested_on": "mammalian tumor cells", "test": "Viability of mammalian tumor cells", "type": "cell-based", "conditions": "TPP moiety alone, Figure 1C", "method_in_brief": "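Human A875 melanoma cells and nontransformed human IMR90 fibroblasts treated for 24 h alongside a DMSO vehicle control. Results are representative of four independent experiments.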"}, "[4]": {"tested_on": "E. coli DH5α", "test": "Growth of E. coli at elevated temperature", "type": "cell-based", "conditions": "6 h at 43 °C, 30 μM in Figure 1E", "method_in_brief": "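E. coli DH5α grown with varying concentrations of test compound for 6 h at 43 °C, with a DMSO vehicle control; one comparison used 30 μM. Growth measured in four independent experiments, with s.d. error bars.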"}, "[5]": {"tested_on": "HSP70", "test": "ITC, HSP70 presaturated with PET-16, interaction with PES", "type": "binding, human", "conditions": "data not shown"}, "[6]": {"tested_on": "nucleotide-free HSP70 protein", "test": "ITC, nucleotide-free HSP70", "type": "binding, human", "conditions": "compared with ADP-bound form; 42 °C"}, "[7]": {"tested_on": "GRP75", "conditions": "ref [5],[19]; cited from earlier work"}, "[8]": {"tested_on": "GRP78 (BiP)", "conditions": "ref [5],[19]; cited from earlier work"}}, "data": [{"compound": "triphenylphosphine (TPP) bromide", "values": [{"measurement": "binding to HSP70 SBD (ITC)", "setting": "[1]", "value": "does not bind"}, {"measurement": "binding to DnaK SBD (ITC)", "setting": "[2]", "value": "does not bind"}, {"measurement": "effect on viability of mammalian tumor cells", "setting": "[3]", "value": "little discernible effect"}, {"measurement": "effect on growth of E. coli", "setting": "[4]", "value": "did not detect an effect"}]}, {"compound": "NS(=O)(=O)C#Cc1ccccc1", "note": "[PES, 2-phenylethynesulfonamide]", "values": [{"measurement": "interaction of HSP70 with PES after presaturation with PET-16", "setting": "[5]", "value": "impairs the interaction"}, {"measurement": "interaction with nucleotide-free HSP70 (ITC)", "setting": "[6]", "value": "comparable affinity"}, {"measurement": "interaction with GRP75", "setting": "[7]", "value": "do not interact"}, {"measurement": "interaction with GRP78 (BiP)", "setting": "[8]", "value": "do not interact"}]}]}
